The target of this assay is Glucose-6-phosphatase catalytic subunit 1 (Homo sapiens) (UniProt P35575). Kind of assay: endogenous G6PC mRNA suppression, late-stage follow-up, mechanism study for RORA inverse agonist project, cell-based, real-time PCR, fluorescence, assay provider (AID 504907). Conditions: HepG2 G6PC mRNA RT-qPCR, 20 h, at 10 µM, stronger effect = lower value. The essentials:
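Material: HepG2 cells, native G6Pase gene; Doses: single nominal 10 µM test compound dose, DMSO vehicle; Schedule: 20 h compound exposure of HepG2 cells; Technique: SYBR Green real-time RT-PCR of G6Pase mRNA; Read-out: averaged GAPDH-normalised G6Pase mRNA, fold versus DMSO-treated cells; Controls: vehicle cells, ROR-targeting siRNA as inhibition reference.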
For orientation: In qPCR the cycle at which signal appears reflects the starting amount.

Molecules are shown by their SMILES.

Chain of Glucose-6-phosphatase catalytic subunit 1 (Homo sapiens) (P35575 whole entry, looked up): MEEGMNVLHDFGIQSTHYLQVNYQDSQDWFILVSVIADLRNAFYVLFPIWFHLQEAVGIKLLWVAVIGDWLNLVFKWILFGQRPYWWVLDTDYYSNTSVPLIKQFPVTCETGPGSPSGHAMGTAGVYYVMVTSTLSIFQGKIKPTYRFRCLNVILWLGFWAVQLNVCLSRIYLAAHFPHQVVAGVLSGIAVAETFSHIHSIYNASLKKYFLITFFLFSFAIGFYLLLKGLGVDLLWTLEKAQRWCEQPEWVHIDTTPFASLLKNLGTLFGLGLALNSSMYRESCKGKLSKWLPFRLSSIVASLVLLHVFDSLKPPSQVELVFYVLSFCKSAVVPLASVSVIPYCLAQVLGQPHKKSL

Regarding `O=S(=O)(Nc1ccc(C(O)(C(F)(F)F)C(F)(F)F)cc1)c1cccs1`, the relative mRNA level worked out at 0.279 (with RORA + RORG siRNA) and 0.676 (with control siRNA).

These data come from PubChem BioAssay AID504907 (The Scripps Research Institute Molecular Screening Center, 2011).
